ChEMBL document CHEMBL5376013, “Design, synthesis and biological evaluation of novel morpholinopyrimidine-5-carbonitrile derivatives as dual PI3K/mTOR inhibitors” (RSC Med Chem, 2024)

Key:
Type in all cases: functional
Details in all cases: read-out: GI
RXF 393 = experiment: Antitumor activity against human RXF 393 cells assessed as growth inhibition at 10 uM relative to control
Summary of the method: (§1)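 After drug addition, plates were incubated 48 h at 37 °C under 5% CO2. Adherent cells were fixed with cold TCA (10% final, 60 min, 4 °C) and suspension cells with 16% final TCA. Staining used 0.4% SRB in 1% acetic acid, solubilized in 10 mM trizma, read at A515. Percent growth was calculated from time-zero, control and treated absorbances.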

CAKI-1 = experiment: Antitumor activity against human CAKI-1 cells assessed as growth inhibition at 10 uM relative to control; summary of the method: as §1
DU-145 = experiment: Antitumor activity against human DU-145 cells assessed as growth inhibition at 10 uM relative to control; summary of the method: as §1
OVCAR-4 = experiment: Antitumor activity against human OVCAR-4 cells assessed as growth inhibition at 10 uM relative to control; summary of the method: as §1
HCT-15 = experiment: Antitumor activity against human HCT-15 cells assessed as growth inhibition at 10 uM relative to control; summary of the method: as §1
SF-539 = experiment: Antitumor activity against human SF-539 cells assessed as growth inhibition at 10 uM relative to control; summary of the method: as §1
786-0 = experiment: Antitumor activity against human 786-0 cells assessed as growth inhibition at 10 uM relative to control; summary of the method: as §1
SK-MEL-2 = experiment: Antitumor activity against human SK-MEL-2 cells assessed as growth inhibition at 10 uM relative to control; summary of the method: as §1
SNB-75 = experiment: Antitumor activity against human SNB-75 cells assessed as growth inhibition at 10 uM relative to control
Summary of the method: (§2)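 Drug exposure 48 h at 37 °C, 5% CO2. Adherent cells fixed with cold TCA (10% final), suspension cells with TCA (16% final). Stained with 0.4% SRB in 1% acetic acid, dissolved in 10 mM Tris, A515. Growth relative to time-zero and untreated control.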

HOP-92 = experiment: Antitumor activity against human HOP-92 cells assessed as growth inhibition at 10 uM relative to control; summary of the method: as §1
UO-31 = experiment: Antitumor activity against human UO-31 cells assessed as growth inhibition at 10 uM relative to control; summary of the method: as §2
NCI-H23 = experiment: Antitumor activity against human NCI-H23 cells assessed as growth inhibition at 10 uM relative to control; summary of the method: as §1
SW-620 = experiment: Antitumor activity against human SW-620 cells assessed as growth inhibition at 10 uM relative to control; summary of the method: as §2
SR = experiment: Antitumor activity against human SR cells assessed as growth inhibition at 10 uM relative to control; summary of the method: as §2
NCI-H226 = experiment: Antitumor activity against human NCI-H226 cells assessed as growth inhibition at 10 uM relative to control; summary of the method: as §1
U-251 = experiment: Antitumor activity against human U-251 cells assessed as growth inhibition at 10 uM relative to control; summary of the method: as §2
COLO 205 = experiment: Antitumor activity against human COLO 205 cells assessed as growth inhibition at 10 uM relative to control; summary of the method: as §1
OVCAR-3 = experiment: Antitumor activity against human OVCAR-3 cells assessed as growth inhibition at 10 uM relative to control; summary of the method: as §1
SNB-19 = experiment: Antitumor activity against human SNB-19 cells assessed as growth inhibition at 10 uM relative to control; summary of the method: as §2
Malme-3M = experiment: Antitumor activity against human Malme-3M cells assessed as growth inhibition at 10 uM relative to control; summary of the method: as §1
SK-MEL-28 = experiment: Antitumor activity against human SK-MEL-28 cells assessed as growth inhibition at 10 uM relative to control; summary of the method: as §2
SK-OV-3 = experiment: Antitumor activity against human SK-OV-3 cells assessed as growth inhibition at 10 uM relative to control; summary of the method: as §2
T47D = experiment: Antitumor activity against human T47D cells assessed as growth inhibition at 10 uM relative to control; summary of the method: as §2
HOP-62 = experiment: Antitumor activity against human HOP-62 cells assessed as growth inhibition at 10 uM relative to control; summary of the method: as §1
MOLT-4 = experiment: Antitumor activity against human MOLT-4 cells assessed as growth inhibition at 10 uM relative to control; summary of the method: as §1
PC-3 = experiment: Antitumor activity against human PC-3 cells assessed as growth inhibition at 10 uM relative to control; summary of the method: as §1
SF-268 = experiment: Antitumor activity against human SF-268 cells assessed as growth inhibition at 10 uM relative to control; summary of the method: as §1
ACHN = experiment: Antitumor activity against human ACHN cells assessed as growth inhibition at 10 uM relative to control; summary of the method: as §1
RPMI-8226 = experiment: Antitumor activity against human RPMI-8226 cells assessed as growth inhibition at 10 uM relative to control; summary of the method: as §1
CCRF-CEM = experiment: Antitumor activity against human CCRF-CEM cells assessed as growth inhibition at 10 uM relative to control; summary of the method: as §1
MDA-MB-468 = experiment: Antitumor activity against human MDA-MB-468 cells assessed as growth inhibition at 10 uM relative to control; summary of the method: as §1
A549 = experiment: Antitumor activity against human A549 cells assessed as growth inhibition at 10 uM relative to control; summary of the method: as §1
SN12C = experiment: Antitumor activity against human SN12C cells assessed as growth inhibition at 10 uM relative to control; summary of the method: as §2
NCI/ADR-RES = experiment: Antitumor activity against human NCI-ADR-RES cells assessed as growth inhibition at 10 uM relative to control; summary of the method: as §1
LOX IMVI = experiment: Antitumor activity against human LOX IMVI cells assessed as growth inhibition at 10 uM relative to control; summary of the method: as §1
NCI-H522 = experiment: Antitumor activity against human NCI-H522 cells assessed as growth inhibition at 10 uM relative to control; summary of the method: as §1
HCT-116 = experiment: Antitumor activity against human HCT-116 cells assessed as growth inhibition at 10 uM relative to control; summary of the method: as §1
KM12 = experiment: Antitumor activity against human KM12 cells assessed as growth inhibition at 10 uM relative to control; summary of the method: as §1
BT-549 = experiment: Antitumor activity against human BT-549 cells assessed as growth inhibition at 10 uM relative to control; summary of the method: as §1
K562 = experiment: Antitumor activity against human K562 cells assessed as growth inhibition at 10 uM relative to control; summary of the method: as §1
UACC-257 = experiment: Antitumor activity against human UACC-257 cells assessed as growth inhibition at 10 uM relative to control; summary of the method: as §2
HT-29 = experiment: Antitumor activity against human HT-29 cells assessed as growth inhibition at 10 uM relative to control; summary of the method: as §1
SK-MEL-5 = experiment: Antitumor activity against human SK-MEL-5 cells assessed as growth inhibition at 10 uM relative to control; summary of the method: as §2
MDA-MB-231 = experiment: Antitumor activity against human MDA-MB-231 cells assessed as growth inhibition at 10 uM relative to control; summary of the method: as §1
UACC-62 = experiment: Antitumor activity against human UACC-62 cells assessed as growth inhibition at 10 uM relative to control; summary of the method: as §2
MCF7 = experiment: Antitumor activity against human MCF7 cells assessed as growth inhibition at 10 uM relative to control; summary of the method: as §1

## N#Cc1c(-c2ccc(Cl)cc2)nc(N/N=C/c2cccc([N+](=O)[O-])c2)nc1N1CCOCC1
RXF 393
  inhibition of growth at 10 µM: 56.6%
CAKI-1
  inhibition of growth at 10 µM: 28.1%
DU-145
  inhibition of growth at 10 µM: 13.1%
OVCAR-4
  inhibition of growth at 10 µM: 22.3%
HCT-15
  inhibition of growth at 10 µM: 23%
SF-539
  inhibition of growth at 10 µM: 17.7%
786-0
  inhibition of growth at 10 µM: 13.2%
SK-MEL-2
  inhibition of growth at 10 µM: 10.4%
SNB-75
  inhibition of growth at 10 µM: 33.4%
HOP-92
  inhibition of growth at 10 µM: 28.7%
UO-31
  inhibition of growth at 10 µM: 65.1%
NCI-H23
  inhibition of growth at 10 µM: < 1%
SW-620
  inhibition of growth at 10 µM: < 1%
SR
  inhibition of growth at 10 µM: 42.5%
NCI-H226
  inhibition of growth at 10 µM: 28.7%
U-251
  inhibition of growth at 10 µM: 40.1%
COLO 205
  inhibition of growth at 10 µM: 14.6%
OVCAR-3
  inhibition of growth at 10 µM: 11.2%
SNB-19
  inhibition of growth at 10 µM: 10%
Malme-3M
  inhibition of growth at 10 µM: < 1%
SK-MEL-28
  inhibition of growth at 10 µM: 10.2%
SK-OV-3
  inhibition of growth at 10 µM: 11.1%
T47D
  inhibition of growth at 10 µM: 42%
HOP-62
  inhibition of growth at 10 µM: < 1%
MOLT-4
  inhibition of growth at 10 µM: 36.6%
PC-3
  inhibition of growth at 10 µM: 35.8%
SF-268
  inhibition of growth at 10 µM: 12.3%
ACHN
  inhibition of growth at 10 µM: 21.3%
RPMI-8226
  inhibition of growth at 10 µM: 43.4%
CCRF-CEM
  inhibition of growth at 10 µM: 25.3%
MDA-MB-468
  inhibition of growth at 10 µM: 26.1%
A549
  inhibition of growth at 10 µM: 27.2%
SN12C
  inhibition of growth at 10 µM: 10.6%
NCI/ADR-RES
  inhibition of growth at 10 µM: 17.5%
LOX IMVI
  inhibition of growth at 10 µM: 26%
NCI-H522
  inhibition of growth at 10 µM: 24.1%
HCT-116
  inhibition of growth at 10 µM: 20.1%
KM12
  inhibition of growth at 10 µM: < 1%
BT-549
  inhibition of growth at 10 µM: 27.6%
K562
  inhibition of growth at 10 µM: 33.6%
UACC-257
  inhibition of growth at 10 µM: < 1%
HT-29
  inhibition of growth at 10 µM: < 1%
SK-MEL-5
  inhibition of growth at 10 µM: 14.9%
MDA-MB-231
  inhibition of growth at 10 µM: 17.6%
UACC-62
  inhibition of growth at 10 µM: 27.6%
MCF7
  inhibition of growth at 10 µM: < 25.6%
